The source of these data is ChEMBL document CHEMBL1938274, “Discovery of potent and specific CXCR3 antagonists” (Bioorg Med Chem Lett, 2012).

Data set [1] is described as follows: Permeability of the compound at pH 5 to 7.4 by PAMPA. The format is ADME. The note with it: read-out: permeability. The gist of the method: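 PAMPA permeability measured across pH 5 to 7.4.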
On the technique in general: PAMPA measures passive passage across an artificial lipid membrane.

The test system of data set [2] is PBL. In words: Toxicity in human PBL assessed as chromosomal aberrations at 7.81 to 1000 ug/mL in the presence of S9. The data set is classed as cell-based. An outline of the steps: (§1)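 Cultured human peripheral blood lymphocytes exposed at 7.81–1000 μg/mL, with and without S9 metabolic activation; chromosomal aberrations scored.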
Data set [3] addresses T1, C-X-C chemokine receptor type 3 (Homo sapiens, UniProt P49682).
T1 sequence (P49682 whole entry): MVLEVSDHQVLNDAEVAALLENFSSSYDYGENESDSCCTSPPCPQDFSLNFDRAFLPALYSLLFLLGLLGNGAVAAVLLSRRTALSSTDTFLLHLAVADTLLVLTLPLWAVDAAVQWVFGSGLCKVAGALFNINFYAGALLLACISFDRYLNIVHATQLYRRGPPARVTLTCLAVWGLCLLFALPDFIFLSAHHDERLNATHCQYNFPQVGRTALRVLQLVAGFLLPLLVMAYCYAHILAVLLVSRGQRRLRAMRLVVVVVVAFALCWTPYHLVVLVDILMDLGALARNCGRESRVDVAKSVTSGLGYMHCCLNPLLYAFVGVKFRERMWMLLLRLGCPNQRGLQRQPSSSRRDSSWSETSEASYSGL
In words: Displacement of [125I]-IP-10 from CXCR3. Background: In a radioligand displacement assay an active substance lowers the binding of a labelled ligand.

Data set [4] has as its target T1, C-X-C chemokine receptor type 3. In words: Displacement of [125I]-IP-10 from CXCR3 in presence of 100% human serum.
The subject of data set [5] is PBL. The data set is described as follows: Toxicity in human PBL assessed as chromosomal aberrations at 7.81 to 1000 ug/mL. The format is cell-based. An outline of the steps: as §1
Data set [6] is described as follows: Clearance in cynomolgus monkey at 0.5 mg/kg, iv. Particulars: in vivo. The data set is classed as ADME, organism-based, Macaca fascicularis. Details: dose 0.5 mg/kg, route intravenous. The gist of the method:
(§2)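 Single intravenous dose in 10% N,N-dimethylacetamide, 10% ethanol, 30% propylene glycol, 50% water: 1 mg/kg mouse; 0.5 mg/kg rat, beagle dog, cynomolgus monkey. Plasma clearance also given as percent of hepatic blood flow.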

Data set [7] in a line: Apparent oral bioavailability in mouse at 5 mg/kg. The note with it: in vivo, read-out: Fapp. The format is ADME, organism-based.
Data set [8] in a line: Apparent oral bioavailability in Beagle dog at 2 mg/kg. Particulars: in vivo, read-out: Fapp. The format is ADME, organism-based, Canis lupus familiaris.
A short description of data set [9]: Apparent oral bioavailability in cynomolgus monkey at 2 mg/kg. The data set is classed as ADME, organism-based, Macaca fascicularis. Particulars: in vivo, read-out: Fapp.
A short description of data set [10]: Clearance in mouse at 1 mg/kg, iv. The data set is classed as ADME, organism-based. More on the design: dose 1 mg/kg, route intravenous. The note with it: in vivo. The gist of the method: as §2
Data set [11] in a line: Clearance in Beagle dog at 0.5 mg/kg, iv. Details: dose 0.5 mg/kg, route intravenous. The format is ADME, organism-based, Canis lupus familiaris. Particulars: in vivo. The gist of the method: as §2
Data set [12] addresses Cytochrome P450 2D6 (Homo sapiens, UniProt P10635). The data set is described as follows: Inhibition of CYP2D6. The format is ADME.
Data set [13] concerns the target Cytochrome P450 3A4 (Homo sapiens, UniProt P08684). The data set is described as follows: Inhibition of CYP3A4. The format is ADME.

pIC50: −log10 of the molar value.

Sequence of Cytochrome P450 3A4 (P08684 whole entry): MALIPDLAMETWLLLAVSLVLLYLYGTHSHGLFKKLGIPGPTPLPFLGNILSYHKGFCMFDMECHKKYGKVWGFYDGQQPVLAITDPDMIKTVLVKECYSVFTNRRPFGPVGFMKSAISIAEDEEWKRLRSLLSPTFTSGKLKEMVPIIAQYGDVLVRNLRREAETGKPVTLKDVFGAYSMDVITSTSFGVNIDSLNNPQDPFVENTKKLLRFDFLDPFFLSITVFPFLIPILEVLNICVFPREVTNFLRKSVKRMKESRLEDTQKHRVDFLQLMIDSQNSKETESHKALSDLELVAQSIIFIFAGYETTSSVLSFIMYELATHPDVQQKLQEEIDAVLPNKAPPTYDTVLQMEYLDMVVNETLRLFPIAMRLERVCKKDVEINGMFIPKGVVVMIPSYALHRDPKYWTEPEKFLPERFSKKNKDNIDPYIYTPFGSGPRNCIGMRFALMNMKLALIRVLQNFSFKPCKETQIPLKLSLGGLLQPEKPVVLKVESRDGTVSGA
Sequence of Cytochrome P450 2D6 (P10635 whole entry): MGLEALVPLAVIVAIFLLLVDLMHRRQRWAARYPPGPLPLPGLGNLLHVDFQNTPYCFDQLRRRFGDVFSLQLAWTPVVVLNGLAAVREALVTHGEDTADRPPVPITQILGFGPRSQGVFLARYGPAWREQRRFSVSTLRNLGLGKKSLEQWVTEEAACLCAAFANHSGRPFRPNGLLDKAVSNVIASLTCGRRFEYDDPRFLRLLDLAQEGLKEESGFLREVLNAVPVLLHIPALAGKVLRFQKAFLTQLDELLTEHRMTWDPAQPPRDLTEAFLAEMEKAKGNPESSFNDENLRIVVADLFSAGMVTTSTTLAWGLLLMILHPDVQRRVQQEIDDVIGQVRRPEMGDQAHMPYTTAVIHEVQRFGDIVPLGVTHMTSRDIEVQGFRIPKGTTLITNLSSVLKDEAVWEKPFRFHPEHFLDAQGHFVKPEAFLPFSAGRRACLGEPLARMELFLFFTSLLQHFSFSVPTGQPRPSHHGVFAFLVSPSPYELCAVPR

One may read the pIC50 as −log10 of the IC50, conventionally taken in molar units. On to `CCS(=O)(=O)CCN(C(=O)Cc1ccc(C(F)(F)F)c(F)c1)[C@H](C)c1nc2ncccc2c(=O)n1-c1ccc(F)cc1`, for which the Papp in [1] came to 0.8 ×10⁻⁶ cm/s. Further, the Activity result in data set [2] and in [5] was “Non-toxic” each time. Moreover, the negative logarithm of the IC50 (pIC50) is 7.33 in data set [3] and 7.24 in [4].
What is called clearance is a measure of how efficiently the substance is removed, as volume per time. Regarding `C[C@H](c1nc2ncccc2c(=O)n1-c1ccc(C#N)cc1)N(CC1CCS(=O)(=O)CC1)C(=O)Cc1ccc(F)c(C(F)(F)F)c1`, the values for the clearance in data set [6], in data set [10] and in data set [11] were 21.7 mL/min/kg, 8.17 mL/min/kg and 8.33 mL/min/kg, respectively. The values for the bioavailability in data set [7], in [8] and in data set [9] were 17%, 1.6% and 1%, respectively. The Activity result in data set [2] and in [5] was “Non-toxic” throughout. The pIC50 was 8.10 in data set [3] and 7.92 in data set [4].
Turning to `C[C@H](c1nc2ncccc2c(=O)n1-c1ccc(Cl)cc1)N(CC1CCS(=O)(=O)CC1)C(=O)Cc1ccc(C(F)(F)F)c(F)c1`, the pIC50 in [12] was below 5.00; in [13] it was below 5.00; in data set [4], 7.89. The Activity entry in data set [2] and in [5] was “Non-toxic” throughout.
